Assay outcomes (PubChem BioAssay)
A selection: hits, their analogues and other compounds. The true share with any hit is near 1.9%.
RAM network inh: inhibitors of the yeast RAM network. S. cerevisiae dse1pr::URA3 reporter, 5-FOA growth OD615, 2 d; analog-sensitive cbk1-as2 kinase mutant strain. inhibition, % at 50 µM. 190,000 compounds, 1.8% hits;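 active = inhibition above a set limit, 3 SD over mean compound inhibition, cut at about 8.4% in these data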;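 note: 0% = DMSO-only wells with no growth and 100% = 10 µM 1-NA-PP1 full growth; inhibition rescues growth on 5-FOA so higher OD means more RAM inhibition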
NCF1 inh: inhibitors of human p47phox binding | inhibition, % at 24.7 µM | AID 1274 | P14598 | p47phox/p22phox peptide binding, fluorescence polarization, 2 h | 220,000 compounds, 0.53% hits;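 active = inhibition above about 30%, limit read from the data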;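 note: 0% = p47phox with labelled peptide and 100% = labelled peptide alone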
Target sequence (P14598 whole entry, looked up): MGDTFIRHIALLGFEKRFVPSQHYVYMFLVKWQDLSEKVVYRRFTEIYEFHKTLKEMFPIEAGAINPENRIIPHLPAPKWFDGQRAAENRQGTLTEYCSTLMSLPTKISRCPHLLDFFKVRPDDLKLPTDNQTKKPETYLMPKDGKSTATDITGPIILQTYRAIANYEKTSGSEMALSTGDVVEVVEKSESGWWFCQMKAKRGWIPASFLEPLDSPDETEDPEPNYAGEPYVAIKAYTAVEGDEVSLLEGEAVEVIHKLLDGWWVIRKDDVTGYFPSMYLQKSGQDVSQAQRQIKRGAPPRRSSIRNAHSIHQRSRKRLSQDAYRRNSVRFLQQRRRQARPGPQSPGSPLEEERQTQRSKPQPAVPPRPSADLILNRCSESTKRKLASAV
p-CIP stab down: lowers stability of the mouse p/CIP coactivator protein | Q05BA5 | F442A p/CIP-EGFP cells, EGFP fluorescence, 16 h | decrease of EGFP signal, % at 10 µM | 290,000 compounds, 0.01% hits;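 active = EGFP signal decrease of at least 30% at 10 µM or well 3 SD below plate mean, unless failing retest; inactive = the rest, including hits failing retest or dose response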
Dynein transport: dynein cargo transport inhibition | 3617.4 mouse cells, GR-EGFP nuclear translocation imaging; test concentration mostly 20 µM; stimulated with dexamethasone, 1 µM; active compounds read low | z-score, hits read low | 220,000 compounds, 0.47% hits;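 active = plate z-score of nuclear minus cytoplasmic receptor signal below a set negative limit, without overly bright fluorescence or cell loss, cut at about -3.5 in these data, passing the limit was not always enough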;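 note: z-score of nuclear minus cytoplasmic ring GR-EGFP intensity difference per well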
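medium = tetracycline-free induction medium containing charcoal-stripped FBS | also added = 1.0 µM final dexamethasone stimulus | schedule = 48 h induction, 1 h compound, 30 min dex at 37 °C | technique = fixed, Hoechst-stained cells imaged at 10x for EGFP | measure = GR-EGFP nuclear translocation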
* marks the source's active call; other numbers are inactive results; . = no result shown.

SMILES	RAM network inh	NCF1 inh	p-CIP stab down	Dynein transport
CCN(CC)c1ccc(/C=C2\C(=O)c3ccc(C(=O)O)cc3C2=O)cc1	10*	-216	-3	-1.3
O=C(CCC(=O)OCC(=O)c1ccc(-c2ccccc2)cc1)Nc1cccc2cccnc12	10*	-27	-8	-0.83
COCCCN1C(=O)C(O)=C(C(=O)c2ccco2)C1c1ccc(Br)cc1 (stereo not drawn)	9.1*	.	4	0.091
COc1nccnc1NS(=O)(=O)c1ccc(NC(=S)NC(=O)/C=C/c2ccc(F)cc2)cc1	11*	-21	4	-0.26
CCc1ccc(NC(=O)N(Cc2ccco2)C(C)c2cccs2)cc1 (stereo not drawn)	11*	0	-3	-1
CCC(=O)c1cn(CC(=O)Nc2cccc(C)c2)c2ccccc12	.	.	3	.
CN(C)c1ccc(NC(=O)CSc2nnc(-c3cccs3)n2Cc2ccco2)cc1	2	-5	-6	0.54
O=C(Nc1ccc(-c2nc3ccccc3[nH]2)cc1)c1ccco1	9.5*	-13	7	-0.59
CCCCn1ccnc1C(=O)c1cc(S(=O)(=O)N2CCOCC2)ccc1C	1	-12	-7	-0.37
CCOc1cc(C2c3c(oc4cc(C)c(Cl)cc4c3=O)C(=O)N2Cc2ccco2)ccc1O (stereo not drawn)	8.4*	22	0	1.1
CCS(=O)(=O)c1ccc(Sc2nncn2C)c([N+](=O)[O-])c1	2	124*	-3	0.99
CCCCc1cc(=O)oc2cc(OCC(=O)N3CCC(C(=O)O)(c4ccccc4)CC3)ccc12	.	.	1	.
COC(=O)C1=Cc2cc(OC)cc([N+](=O)[O-])c2OC1N1CCOCC1 (stereo not drawn)	.	.	-9	.
Cc1cccc(N2CCN(C(=S)c3ccc(-c4ccccc4[N+](=O)[O-])o3)CC2)c1	11*	-6	0	-0.75
COc1cc(Nc2ccc(C(=O)O)cc2[N+](=O)[O-])cc(OC)c1	10*	2	3	-0.024
COc1cc(/C=N/NC(=O)c2cc(C)oc2C)ccc1O	-2	37*	1	0.25
COc1ccc(/C=N/NC(=O)c2cc(C)oc2C)cc1OC	.	-1	0	-0.61
O=C1c2ccccc2C(=O)C1c1ccc(Cl)cc1	.	.	12	.
Cn1c(=O)c2c(nc(NCCNC(=O)c3ccco3)n2Cc2ccccc2)n(C)c1=O	.	.	6	.
CC1C/C(=C/c2ccncc2)C(=O)/C(=C/c2ccncc2)C1 (stereo not drawn)	0	-2	-10	-6*
COc1ccccc1-n1nnnc1SCC(=O)NC1CCCCC1	.	.	4	.
O=C(O)CC(NC(=O)c1sc2ccccc2c1Cl)c1ccc(OC2CCCC2)cc1 (stereo not drawn)	9.6*	-12	1	0.47
CCCCCn1c(SCC(=O)OCC)nc2cc(C(=O)NCc3ccco3)ccc2c1=O	11*	-1	-7	2.6
COc1ccccc1NC(=O)c1cc[n+](C)cc1	.	.	-10	.
CC(=O)Nc1ccc(NC(=O)CSc2nnc(-c3cccs3)n2C)cc1	.	.	8	.
SMILES	RAM network inh	NCF1 inh	p-CIP stab down	Dynein transport
Cc1csc(SCC(=O)Nc2ccccc2[N+](=O)[O-])n1	0	-14	-2	-0.2
CCc1ccccc1NC(=S)N(Cc1ccco1)C(C)c1cccs1 (stereo not drawn)	1	-5	2	0.17
O=C(Nc1ccccc1N1CCCCC1)c1ccc(-c2cccc(Cl)c2)o1	9.5*	-19	-18	0.15
O=C(N/N=C1\CCCc2c1[nH]c1ccc([N+](=O)[O-])cc21)c1ccncc1	8.4*	1	-14	2.7
NS(=O)(=O)c1ccc(NC(=S)Nc2ccn(Cc3cccc4ccccc34)n2)cc1	9.3*	-13	-11	1.2
Cn1c2ccccc2c(=O)c2ccc(C#CC3(O)CCCCC3)cc21	.	.	-8	.
COc1ccc(NC(=O)c2cc(C)no2)cc1	.	.	-2	.
COc1ccccc1-c1cc(C(=O)NCc2ccccc2)no1	2	-9	-12	-0.37
CCCn1c(=O)c(C(=O)NCC2CCCO2)c(O)c2ccccc21 (stereo not drawn)	2	-13	-14	-0.13
Cc1ccc(C)c(SCC(=O)Nc2cc(C)nn2-c2ccc(F)cc2)c1	8.6*	-8	2	2.1
CCC1CCCCN1CCCNC(=O)c1cc2c(=O)oc3ccc(C)cc3c2s1 (stereo not drawn)	.	.	-22	.
COc1cccc(COC(=O)c2nn(-c3ccccc3)nc2N)c1	9.7*	-9	-2	-0.68
O=[N+]([O-])c1cccc(-c2nc(NCc3ccccc3)c3ccccc3n2)c1	8.7*	-9	2	-0.56
O=C(CSc1nnc(SCc2cccc3ccccc23)s1)N=Nc1c(O)[nH]c2ccccc12	2	32*	1	-0.11
Cc1cc(-c2ccccc2)nc2oc(C(=O)NN)c(N)c12	.	47*	3	2
Cc1cccc(NC(=O)CSc2nc3[nH]ncc3c(=O)[nH]2)c1C	11*	-2	-4	-0.16
COc1ccc(S(=O)(=O)O/N=C2\CCCc3ccccc32)cc1	3	42*	6	-0.53
COc1ccc(-c2nc(CS(=O)(=O)CC(=O)NCCCN3CCN(C)CC3)c(C)o2)cc1	.	.	6	.
CCN(CC)C(=O)CSc1nc(N)c2c3c(sc2n1)CC(C)CC3 (stereo not drawn)	0	59*	0	1.1
O=C(CS(=O)(=O)c1cn(Cc2ccc(F)cc2)c2ccccc12)N1CCOCC1	1	3	2	0.46
Cc1cccc2cc(C#N)c(NCCNC(=O)COc3ccccc3)nc12	10*	0	-10	-0.59
COc1ccc(CCNC(=O)CCS(=O)(=O)Cc2ccccc2C)cc1OC	.	.	-3	.
COc1ccc(C(=O)COC(=O)c2ccc(OC)c(OC)c2)cc1OC	5	96*	-4	0.23
COc1ccc(CN(C(=O)c2ccco2)c2ccccc2)cc1	1	0	-2	-0.41
COc1cc(NC(=O)c2sc3ncn(CC(=O)N4CCCCC4)c(=O)c3c2C)cc(OC)c1OC	.	.	-23	.
SMILES	RAM network inh	NCF1 inh	p-CIP stab down	Dynein transport
COc1ccc(CCNC(=O)c2c(C)nc3ccccn23)cc1OC	0	11	-10	1.5
CCn1cc(/C=N/NC(=O)COc2cccc3cccnc23)c2ccccc21	-1	41*	7	-0.69
CCOC(=O)N1CCC(NC(=O)c2ccc3nc4ccccc4c(=O)n3c2)CC1	1	39*	-20	-0.34
O=C(Nc1ccccc1N1CCN(C(=O)c2ccccc2)CC1)c1cc2ccccc2o1	8.5*	-10	-2	-0.71
Cc1cc(NC(=O)COC(=O)[C@H](C)NC(=O)c2ccccc2)no1	0	0	14	-0.19
COc1ccc(Cc2nc3ccc(C(=O)NCCCSC)cc3o2)cc1OC	.	.	-3	.
Nc1nn(-c2ccccc2)nc1C(=O)OCc1ccccc1	.	-14	-6	-1.6
c1ccc(CC2=NCCN2)cc1	3	54*	1	0.61
O=C(Nc1cccc(F)c1)NC1(C(=O)NCC2CCCO2)CCCCC1 (stereo not drawn)	.	.	3	.
